Assay results published in ChEMBL document CHEMBL3864121, “Development of ebsulfur analogues as potent antibacterials against methicillin-resistant Staphylococcus aureus” (Bioorg Med Chem, 2016).
≈ marks a conversion by molar mass, not a printed value. Calls of active or inactive are those of the source. The rule behind the calls is not given here.

Experiments:
Enterococcus faecalis [1] = test: Antibacterial activity against Enterococcus faecalis ATCC 49533 measured after overnight incubation by broth double-dilution method; format: functional
Summary of the method: (§1)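 MIC by broth double-dilution in Mueller-Hinton medium. Re-testing at the time-kill inoculum used 1×10^6 CFU/mL.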

Staphylococcus aureus [2] = test: Bacteriostatic activity against methicillin-resistant Staphylococcus aureus S22 at 4 times MIC measured after 24 hrs by time kill analysis; format: functional
Staphylococcus aureus [3] = test: Antibacterial activity against methicillin-resistant Staphylococcus aureus G14 measured after overnight incubation by broth double-dilution method; format: functional
Summary of the method: (§2)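 MIC by broth double-dilution in liquid Mueller-Hinton medium. Values are reported in µg/mL.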

Enterococcus = test: Antibacterial activity against Vancomycin-resistant Enterococcus measured after overnight incubation by broth double-dilution method; format: functional; summary of the method: as §2
Staphylococcus aureus [4] = test: Antibacterial activity against methicillin-resistant Staphylococcus aureus G12 measured after overnight incubation by broth double-dilution method; format: functional; summary of the method: as §2
Staphylococcus aureus [5] = test: Antibacterial activity against methicillin-resistant Staphylococcus aureus C14 measured after overnight incubation by broth double-dilution method; format: functional; summary of the method: as §2
Staphylococcus aureus [6] = test: Antibacterial activity against methicillin-resistant Staphylococcus aureus 1 measured after overnight incubation by broth double-dilution method; format: functional; summary of the method: as §2
Staphylococcus aureus [7] = test: Antibacterial activity against methicillin-resistant Staphylococcus aureus USA100 measured after overnight incubation by broth double-dilution method; format: functional; summary of the method: as §2
Staphylococcus aureus [8] = test: Bacteriostatic activity against methicillin-resistant Staphylococcus aureus S22 at 0.5 times MIC measured up to 3 to 6 hrs by time kill analysis; format: functional
Staphylococcus aureus [9] = test: Antibacterial activity against methicillin-resistant Staphylococcus aureus C19 measured after overnight incubation by broth double-dilution method; format: functional; summary of the method: as §2
Mus musculus = species: Mus musculus; test: Cytotoxicity against mouse RBCs assessed as hemolysis at 0.24 to 31.2 ug/ml measured after 1 hr; format: toxicity; conditions: erythrocyte
Summary of the method: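 Murine red blood cells were exposed to compounds at various concentrations, with amikacin as a control. Percent hemolysis was scored against untreated cells (0%) and 1% Triton X (100%).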

Enterococcus faecium = test: Antibacterial activity against Enterococcus faecium BM4105-RF measured after overnight incubation by broth double-dilution method; format: functional; summary of the method: as §2
Staphylococcus aureus [10] = test: Antibacterial activity against methicillin-resistant Staphylococcus aureus S17 measured after overnight incubation by broth double-dilution method; format: functional; summary of the method: as §2
Staphylococcus aureus [11] = test: Antibacterial activity against methicillin-resistant Staphylococcus aureus C1 measured after overnight incubation by broth double-dilution method; format: functional; summary of the method: as §2
Staphylococcus aureus [12] = test: Antibacterial activity against methicillin-resistant Staphylococcus aureus BRS3 measured after overnight incubation by broth double-dilution method; format: functional; summary of the method: as §2
Staphylococcus aureus [13] = test: Antibacterial activity against methicillin-sensitive Staphylococcus aureus ATCC 25923 measured after overnight incubation by broth double-dilution method; format: functional; summary of the method: as §2
Staphylococcus aureus [14] = test: Antibacterial activity against methicillin-sensitive Staphylococcus aureus ATCC 29213 measured after overnight incubation by broth double-dilution method; format: functional; summary of the method: as §2
Staphylococcus aureus [15] = test: Antibacterial activity against methicillin-resistant Staphylococcus aureus USA300 measured after overnight incubation by broth double-dilution method; format: functional; summary of the method: as §2
Staphylococcus aureus [16] = test: Antibacterial activity against methicillin-resistant Staphylococcus aureus USA600 measured after overnight incubation by broth double-dilution method; format: functional; summary of the method: as §2
Staphylococcus aureus [17] = test: Antibacterial activity against methicillin-resistant Staphylococcus aureus C7 measured after overnight incubation by broth double-dilution method; format: functional; summary of the method: as §2
Staphylococcus aureus [18] = test: Bacteriostatic activity against methicillin-resistant Staphylococcus aureus S22 at MIC measured up to 3 to 6 hrs by time kill analysis; format: functional
Staphylococcus aureus [19] = test: Antibacterial activity against methicillin-resistant Staphylococcus aureus G6 measured after overnight incubation by broth double-dilution method; format: functional; summary of the method: as §2
Enterococcus faecalis [20] = test: Antibacterial activity against Enterococcus faecalis ATCC 29212 measured after overnight incubation by broth double-dilution method; format: functional; summary of the method: as §1
Listeria monocytogenes = test: Antibacterial activity against Listeria monocytogenes ATCC 19115 measured after overnight incubation by broth double-dilution method; format: functional; summary of the method: as §1
[21] = tested on: Mycolicibacterium smegmatis; test: Antibacterial activity against Mycobacterium smegmatis MC2-155 measured after overnight incubation by broth double-dilution method; format: functional; conditions: str. MC2 155; summary of the method: as §2
[22] = Cytotoxicity against HEK293 cells assessed as cell death at […] measured after 24 hrs by resazurin dye-based fluorescence analysis relative to untreated control; format: toxicity; conditions: human, hek293, 24 h
[23] = tested on: Staphylococcus epidermidis RP62A; test: Inhibition of thioredoxin reductase in Staphylococcus epidermidis ATCC 35984 assessed as induction of ROS production at 1 to 4 times MIC measured after 1 hr by DCFH-DA staining-based fluorescence microscopic analysis
Summary of the method: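 Untreated cells served as the negative control and 1 mM H2O2 as the positive control. Cells were stained with DCFH-DA (40 µg/mL) and ROS were visualized by fluorescence microscopy.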

[24] = tested on: Staphylococcus epidermidis; test: Antibacterial activity against Staphylococcus epidermidis ATCC 35984 measured after overnight incubation by broth double-dilution method; format: functional; conditions: RP62A; summary of the method: as §1
Staphylococcus aureus [25] = test: Antibacterial activity against methicillin-resistant Staphylococcus aureus G1 measured after overnight incubation by broth double-dilution method; format: functional; summary of the method: as §2
Staphylococcus aureus [26] = test: Antibacterial activity against methicillin-resistant Staphylococcus aureus S22 measured after overnight incubation by broth double-dilution method; format: functional; summary of the method: as §2
[27] = Cytotoxicity against mouse RBCs assessed as hemolysis up to […] measured after 1 hr; format: toxicity, Erythrocyte; conditions: mouse red blood cells, read-out: Activity
Staphylococcus aureus [28] = test: Antibacterial activity against methicillin-resistant Staphylococcus aureus 2 measured after overnight incubation by broth double-dilution method; format: functional; summary of the method: as §2
Staphylococcus aureus [29] = test: Antibacterial activity against methicillin-resistant Staphylococcus aureus ATCC 33591 measured after overnight incubation by broth double-dilution method; format: functional; summary of the method: as §2
Staphylococcus aureus [30] = test: Antibacterial activity against methicillin-resistant Staphylococcus aureus NRS4 measured after overnight incubation by broth double-dilution method; format: functional; summary of the method: as §2
Staphylococcus aureus [31] = test: Antibiofilm activity against methicillin-sensitive Staphylococcus aureus ATCC 6538 assessed as reduction of biofilm at […] measured after 24 hrs by crystal violet staining based method relative to control; format: functional; design: scale not given: the % may be the effect or the level left
Staphylococcus aureus [32] = test: Antibacterial activity against methicillin-resistant Staphylococcus aureus C2 measured after overnight incubation by broth double-dilution method; format: functional; summary of the method: as §2
Staphylococcus aureus [33] = test: Antibacterial activity against methicillin-sensitive Staphylococcus aureus ATCC 6538 measured after overnight incubation by broth double-dilution method; format: functional; summary of the method: as §2
Staphylococcus aureus [34] = test: Antibacterial activity against methicillin-resistant Staphylococcus aureus USA200 measured after overnight incubation by broth double-dilution method; format: functional; summary of the method: as §2
Staphylococcus aureus [35] = test: Antibacterial activity against methicillin-resistant Staphylococcus aureus NRS51 measured after overnight incubation by broth double-dilution method; format: functional; summary of the method: as §2
Staphylococcus aureus [36] = test: Antibacterial activity against methicillin-resistant Staphylococcus aureus NRS77 measured after overnight incubation by broth double-dilution method; format: functional; summary of the method: as §2
Staphylococcus aureus [37] = test: Antibacterial activity against methicillin-resistant Staphylococcus aureus S22 using 1 10^6CFU/ml measured after overnight incubation by broth double-dilution method; format: functional
Staphylococcus aureus [38] = test: Antibacterial activity against methicillin-resistant Staphylococcus aureus S24 measured after overnight incubation by broth double-dilution method; format: functional; summary of the method: as §2
Staphylococcus aureus [39] = test: Antibacterial activity against methicillin-resistant Staphylococcus aureus C16 measured after overnight incubation by broth double-dilution method; format: functional; summary of the method: as §2
Staphylococcus aureus [40] = test: Antibacterial activity against methicillin-resistant Staphylococcus aureus S14 measured after overnight incubation by broth double-dilution method; format: functional; summary of the method: as §2

CCCCCCCCn1sc2ccccc2c1=O
MIC (Enterococcus faecalis [1]): > 125 µg/mL
Activity (Staphylococcus aureus [2]): Active
MIC (Staphylococcus aureus [3]): 1 µg/mL (≈ 3.8 µM)
MIC (Enterococcus): 0.5 µg/mL (≈ 1.9 µM)
MIC (Staphylococcus aureus [4]): 1 µg/mL (≈ 3.8 µM)
MIC (Staphylococcus aureus [5]): 1 µg/mL (≈ 3.8 µM)
MIC (Staphylococcus aureus [6]): 0.5 µg/mL (≈ 1.9 µM)
MIC (Staphylococcus aureus [7]): 2 µg/mL (≈ 7.59 µM)
Activity (Staphylococcus aureus [8]): Active
MIC (Staphylococcus aureus [9]): 0.5 µg/mL (≈ 1.9 µM)
Activity (Mus musculus): Non-Toxic
MIC (Enterococcus faecium): 2 µg/mL (≈ 7.59 µM)
MIC (Staphylococcus aureus [10]): 1 µg/mL (≈ 3.8 µM)
MIC (Staphylococcus aureus [11]): 1 µg/mL (≈ 3.8 µM)
MIC (Staphylococcus aureus [12]): 1 µg/mL (≈ 3.8 µM)
MIC (Staphylococcus aureus [13]): 1 µg/mL (≈ 3.8 µM)
MIC (Staphylococcus aureus [14]): 1 µg/mL (≈ 3.8 µM)
MIC (Staphylococcus aureus [15]): 2 µg/mL (≈ 7.59 µM)
MIC (Staphylococcus aureus [16]): 3.9 µg/mL (≈ 14.8 µM)
MIC (Staphylococcus aureus [17]): 1 µg/mL (≈ 3.8 µM)
Activity (Staphylococcus aureus [18]): Active
MIC (Staphylococcus aureus [19]): 1 µg/mL (≈ 3.8 µM)
MIC (Enterococcus faecalis [20]): > 125 µg/mL
MIC (Listeria monocytogenes): 1 µg/mL (≈ 3.8 µM)
MIC [21]: 2 µg/mL (≈ 7.59 µM)
Activity [22]: > 20%
Activity [23]: Active
MIC [24]: 1 µg/mL (≈ 3.8 µM)
MIC (Staphylococcus aureus [25]): ≤ 0.25 µg/mL
MIC (Staphylococcus aureus [26]): 1 µg/mL (≈ 3.8 µM)
hemolysis at 1 h [27]: ≤ 20%
MIC (Staphylococcus aureus [28]): 1 µg/mL (≈ 3.8 µM)
MIC (Staphylococcus aureus [29]): 0.5 µg/mL (≈ 1.9 µM)
MIC (Staphylococcus aureus [30]): 1 µg/mL (≈ 3.8 µM)
Activity (Staphylococcus aureus [31]): 40%
MIC (Staphylococcus aureus [32]): 0.5 µg/mL (≈ 1.9 µM)
MIC (Staphylococcus aureus [33]): 1 µg/mL (≈ 3.8 µM)
MIC (Staphylococcus aureus [34]): 3.9 µg/mL (≈ 14.8 µM)
MIC (Staphylococcus aureus [35]): 1 µg/mL (≈ 3.8 µM)
MIC (Staphylococcus aureus [36]): 1 µg/mL (≈ 3.8 µM)
Activity (Staphylococcus aureus [37]): Active
MIC (Staphylococcus aureus [38]): 1 µg/mL (≈ 3.8 µM)
MIC (Staphylococcus aureus [39]): 2 µg/mL (≈ 7.59 µM)
MIC (Staphylococcus aureus [40]): ≤ 0.25 µg/mL
